Values belong to the compound of their own block, whether it stands above or below them. Activity calls are given as the source filed them. The rule behind the calls is not given here.
Tests used:
[1] = system: Bacillus subtilis; assay: Antimicrobial activity against Bacillus subtilis ATCC 6633 assessed as inhibition of microbial growth by microbroth dilution assay; format: functional
Summary of the method: (§1)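 Broth microdilution susceptibility test against the listed ATCC bacterial strain. Tetracycline at 10 μg/mL served as the positive-control antibiotic. Growth inhibition was read in broth, with MIC values reported.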

[2] = system: Escherichia coli; assay: Antimicrobial activity against Escherichia coli ATCC 25922 assessed as inhibition of microbial growth by microbroth dilution assay; format: functional; summary of the method: as §1
[3] = system: Klebsiella pneumoniae; assay: Antimicrobial activity against Klebsiella pneumoniae ATCC 13883 assessed as inhibition of microbial growth by microbroth dilution assay; format: functional; summary of the method: as §1
[4] = system: Acinetobacter baumannii; assay: Antimicrobial activity against Acinetobacter baumannii ATCC 19606 assessed as inhibition of microbial growth by microbroth dilution assay; format: functional; summary of the method: as §1
[5] = system: Enterococcus faecalis; assay: Antimicrobial activity against vancomycin-resistant Enterococcus faecalis ATCC 51299 assessed as inhibition of microbial growth by microbroth dilution assay; format: functional
Summary of the method: (§2)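 Broth microdilution susceptibility test; the read-out is MIC. The reference antibiotic was tetracycline at 10 μg/mL for MRSA ATCC 43300 and penicillin G at 10 μg/mL for E. faecalis ATCC 51299.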

[6] = system: Pseudomonas aeruginosa; assay: Antimicrobial activity against Pseudomonas aeruginosa ATCC 27853 assessed as inhibition of microbial growth by microbroth dilution assay; format: functional
Summary of the method: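 Broth microdilution susceptibility test against P. aeruginosa ATCC 27853. Tetracycline at 50 μg/mL served as the positive-control antibiotic. Growth inhibition was read in broth, with MIC values reported.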

[7] = system: Staphylococcus aureus; assay: Antimicrobial activity against methicillin-resistant Staphylococcus aureus ATCC 43300 assessed as inhibition of microbial growth by microbroth dilution assay; format: functional; summary of the method: as §2
[8] = system: Cryptococcus neoformans; assay: Antimicrobial activity against Cryptococcus neoformans ATCC 66031 assessed as inhibition of microbial growth by microbroth dilution assay; format: functional
Summary of the method: (§3)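 Antifungal broth microdilution test against the yeast strain (C. albicans ATCC 10231 or C. neoformans ATCC 66031). Amphotericin B at 2 μg/mL served as the control antifungal. MIC values were taken from the broth panel.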

[9] = system: Candida albicans; assay: Antimicrobial activity against Candida albicans ATCC 10231 assessed as inhibition of microbial growth by microbroth dilution assay; format: functional; summary of the method: as §3
[10] = system: Plasmodium falciparum; assay: Antiplasmodial activity against Plasmodium falciparum NF54 assessed as inhibition of microbial growth at 10 ug/ml by [3H]hypoxanthine incorporation assay; format: functional, organism-based
Summary of the method: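 In vitro screen against the drug-sensitive P. falciparum NF54 strain using a modified [3H]hypoxanthine incorporation assay. Chloroquine and artesunate were run as positive controls.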

SMILES: Cc1c(O)cc(O)c2c1C[C@@H](CCCCCC(C)O)OC2=O (some centres not stated)
- MIC [1]: > 100 µg/mL
- MIC [2]: > 100 µg/mL
- MIC [3]: > 100 µg/mL
- MIC [4]: > 100 µg/mL
- MIC [5]: > 100 µg/mL
- MIC [6]: > 100 µg/mL
- MIC [7]: > 100 µg/mL
- MIC [8]: > 100 µg/mL
- MIC [9]: > 100 µg/mL

SMILES: Cc1c(O)cc(O)c2c1C[C@@H](CCCCCCC(=O)O)OC2=O
- MIC [1]: > 100 µg/mL
- MIC [2]: > 100 µg/mL
- MIC [3]: > 100 µg/mL
- MIC [4]: > 100 µg/mL
- MIC [5]: > 100 µg/mL
- MIC [6]: > 100 µg/mL
- MIC [7]: > 100 µg/mL
- MIC [8]: > 100 µg/mL
- MIC [9]: > 100 µg/mL

SMILES: O=C1CC[C@H](O)c2cccc(O)c21
- growth inhibition (GI) [1]: inactive
- growth inhibition (GI) [2]: inactive
- growth inhibition (GI) [3]: inactive
- growth inhibition (GI) [4]: inactive
- growth inhibition (GI) [5]: inactive
- growth inhibition (GI) [6]: inactive
- growth inhibition (GI) [7]: inactive
- MIC [8]: 30 µg/mL
- MIC [9]: 40 µg/mL

SMILES: C[C@@H]1[C@H](O)[C@@H](C)/C=C/C=C/C=C/C=C/C=C/C=C/C=C/[C@H](O[C@@H]2O[C@H](C)[C@@H](O)[C@H](N)[C@@H]2O)C[C@@H]2O[C@](O)(C[C@@H](O)C[C@@H](O)[C@H](O)CC[C@@H](O)C[C@@H](O)CC(=O)O[C@H]1C)C[C@H](O)[C@H]2C(=O)O [AMPHOTERICIN B]
- MIC [8]: 0.2 µg/mL
- MIC [9]: 0.2 µg/mL

SMILES: CC(=O)CCCCC[C@@H]1Cc2c(C)c(O)cc(O)c2C(=O)O1
- MIC [1]: > 100 µg/mL
- MIC [2]: > 100 µg/mL
- MIC [3]: > 100 µg/mL
- MIC [4]: > 100 µg/mL
- MIC [5]: > 100 µg/mL
- MIC [6]: > 100 µg/mL
- growth inhibition (GI) [10]: inactive
- MIC [7]: > 100 µg/mL
- MIC [8]: > 100 µg/mL
- MIC [9]: > 100 µg/mL

SMILES: CCCCCCC[C@@H]1Cc2c(C)c(O)cc(O)c2CO1
- MIC [1]: > 100 µg/mL
- MIC [2]: > 100 µg/mL
- MIC [3]: > 100 µg/mL
- MIC [4]: > 100 µg/mL
- MIC [5]: > 100 µg/mL
- MIC [6]: > 100 µg/mL
- MIC [7]: > 100 µg/mL
- MIC [8]: > 100 µg/mL
- MIC [9]: > 100 µg/mL

SMILES: O=C(O)CCCCCC[C@@H]1Cc2cc(O)cc(O)c2C(=O)O1
- MIC [1]: > 100 µg/mL
- MIC [2]: > 100 µg/mL
- MIC [3]: > 100 µg/mL
- MIC [4]: > 100 µg/mL
- MIC [5]: > 100 µg/mL
- MIC [6]: > 100 µg/mL
- MIC [7]: > 100 µg/mL
- MIC [8]: > 100 µg/mL
- MIC [9]: > 100 µg/mL

- MIC [8]: 35 µg/mL
- MIC [9]: > 100 µg/mL
SMILES: CCCCCCC[C@@H]1Cc2c(C)c(O)c(C(=O)O)c(O)c2CO1
- growth inhibition (GI) [10]: inactive

SMILES: Cc1c(O)cc(O)c2c1C[C@@H](CCCCCCCO)OC2=O
- MIC [1]: > 100 µg/mL
- MIC [2]: > 100 µg/mL
- MIC [3]: > 100 µg/mL
- MIC [4]: > 100 µg/mL
- MIC [5]: > 100 µg/mL
- MIC [6]: > 100 µg/mL
- MIC [7]: > 100 µg/mL
- MIC [8]: > 100 µg/mL
- MIC [9]: > 100 µg/mL

- MIC [8]: 40 µg/mL
- MIC [9]: > 100 µg/mL
SMILES: CCCCCCC[C@@H]1Cc2c(C)c(O)cc(O)c2C(=O)O1
- growth inhibition (GI) [10]: inactive

Reference: ChEMBL document CHEMBL3580551, “Soudanones A-G: Antifungal Isochromanones from the Ascomycetous Fungus Cadophora sp. Isolated from an Iron Mine” (2015)
